For this assay, the target named is T1, Renin (Homo sapiens, UniProt P00797).
T1 sequence (P00797 whole entry): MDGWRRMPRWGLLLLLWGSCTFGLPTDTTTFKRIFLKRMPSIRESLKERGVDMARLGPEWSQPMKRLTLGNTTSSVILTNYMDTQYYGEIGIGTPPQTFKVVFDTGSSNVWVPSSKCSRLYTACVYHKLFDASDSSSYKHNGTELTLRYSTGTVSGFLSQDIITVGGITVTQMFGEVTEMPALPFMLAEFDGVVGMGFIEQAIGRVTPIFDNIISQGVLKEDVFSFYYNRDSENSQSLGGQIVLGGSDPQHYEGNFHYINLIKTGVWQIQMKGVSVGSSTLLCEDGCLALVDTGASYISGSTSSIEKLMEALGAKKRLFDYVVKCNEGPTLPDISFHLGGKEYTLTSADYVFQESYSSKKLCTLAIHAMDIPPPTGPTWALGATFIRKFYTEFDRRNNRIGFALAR
As to the kind of experiment: In vitro inhibition against human plasma renin at pH 7.2 was determined. Format: cell-free. In outline: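 Human plasma renin activity assayed in vitro at pH 7.2 with the synthetic peptides added. IC50 is the peptide concentration that lowered plasma renin activity by 50%.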

Each structure is given as a SMILES string. Starred links: 1 amine or outer side, 2 acyl side, 3 side chain; linkers in the order of their positions; H or OH if unused. Non-standard residues stand in square brackets, D forms with d. Residues, ends and D or L forms follow the SMILES beside them. ξ: configuration not given here. *: point of attachment. ξLeuψ(P(O)(OH)CH2)ξVal = CC(C)CC(N[*:1])P(=O)(O)CC(C(=O)[*:2])C(C)C; X1 = CC(C)CC(N[*:1])P(=O)(O)C[C@@H](C(=O)[*:2])C(C)C; X2 = CC(C)CC(N[*:1])P(=O)(O)CCC(=O)[*:2]; X3 = CC(C)CC(N[*:1])P(=O)(O)CC(=O)[*:2]; NMeH = CN[C@@H](Cc1c[nH]cn1)C(=O)O; NMeF = CN[C@@H](Cc1ccccc1)C(=O)O; ξR = N=C(N)NCCCC(N)C(=O)O; Cbz = O=C(OCc1ccccc1)*; Boc = CC(C)(C)OC(=O)*; OtBu = CC(C)(C)O*

As a reminder, the IC50 is the concentration at which inhibition is half-maximal.

Consider `CC(C)CC(NC(=O)[C@H](Cc1c[nH]cn1)NC(=O)[C@H](Cc1ccccc1)NC(=O)[C@H]1CCCN1C(=O)OCc1ccccc1)P(=O)(O)O` (some centres not stated), for which the IC50 came out at 6.4 µM. As for `CC[C@H](C)[C@H](NC(=O)CCP(=O)(O)[C@@H](CC(C)C)NC(=O)[C@H](Cc1c[nH]cn1)NC(=O)[C@H](Cc1ccccc1)NC(=O)[C@H]1CCCN1C(=O)[C@H](CCCN=C(N)N)NC(=O)[C@H](CCCN=C(N)N)NC(=O)OCc1ccccc1)C(=O)N[C@@H](Cc1c[nH]cn1)C(N)=O`, the IC50 worked out at 10 µM. Against the preceding compound, the IC50 is about 1.6-fold higher.

In turn, `CC[C@H](C)[C@H](NC(=O)[C@@H](CP(=O)(O)[C@@H](CC(C)C)NC(=O)[C@H](Cc1c[nH]cn1)NC(=O)[C@H](Cc1ccccc1)NC(=O)[C@H]1CCCN1C(=O)[C@H](CCCN=C(N)N)NC(=O)[C@H](CCCN=C(N)N)NC(=O)OCc1ccccc1)C(C)C)C(=O)N[C@@H](Cc1c[nH]cn1)C(N)=O` came in with an IC50 of 0.1 µM. Against the preceding compound, the IC50 is about 100-fold lower. Compound `COC(=O)C(CP(=O)(O)C(CC(C)C)NC(=O)CC(O)C(CC(C)C)NC(=O)[C@H](Cc1cnc[nH]1)NC(=O)[C@H](Cc1ccccc1)NC(=O)OCc1ccccc1)C(C)C` (some centres not stated) yielded a 50% inhibitory concentration (IC50) above 30 µM.

`COC(=O)CC(O)[C@H](CC(C)C)NC(=O)[C@H](C)NC(=O)C(CP(=O)(O)C(CC(C)C)NC(=O)[C@H](Cc1c[nH]cn1)NC(=O)[C@H](Cc1ccccc1)NC(=O)[C@H]1CCCN1C(=O)OCc1ccccc1)C(C)C` (some centres not stated) yielded an IC50 of 0.9 µM.

The compound `CC[C@H](C)[C@H](NC(=O)C(CP(=O)(O)C(CC(C)C)NC(=O)[C@H](Cc1cnc[nH]1)NC(=O)[C@H](Cc1ccccc1)NC(=O)[C@H]1CCCN1C(=O)[C@H](Cc1cnc[nH]1)NC(=O)[C@H]1CCCN1)C(C)C)C(=O)N[C@@H](Cc1cnc[nH]1)C(=O)N[C@@H](CCCCN)C(=O)O` (some centres not stated) displayed an IC50 of 0.07 µM. The compound `CC[C@H](C)[C@H](NC(=O)C(CP(=O)(O)C(CC(C)C)NC(=O)[C@H](Cc1cnc[nH]1)NC(=O)[C@H](Cc1ccccc1)NC(=O)[C@H]1CCCN1C(=O)OCc1ccccc1)C(C)C)C(=O)N[C@@H](Cc1cnc[nH]1)C(N)=O` (some centres not stated) showed an IC50 of 0.6 µM.

With `CC(C)CC(NC(=O)[C@H](Cc1cnc[nH]1)NC(=O)[C@H](Cc1ccccc1)NC(=O)[C@H]1CCCN1C(=O)OCc1ccccc1)[PH](=O)O` (some centres not stated), the 50% inhibitory concentration (IC50) is above 30 µM. With `CC[C@H](C)[C@H](NC(=O)C(CP(=O)(O)C(CC(C)C)NC(=O)[C@H](Cc1ccccc1)NC(=O)[C@H](Cc1ccccc1)NC(=O)OC(C)(C)C)C(C)C)C(=O)N[C@@H](Cc1cnc[nH]1)C(N)=O` (some centres not stated) (Boc-FF[ξLeuψ(P(O)(OH)CH2)ξVal]IH-NH2), the IC50 was found to be 6 µM. The compound `CC[C@H](C)[C@H](NC(=O)C(CP(=O)(O)C(CC(C)C)NC(=O)[C@H](Cc1ccccc1)N(C)C(=O)[C@H](Cc1ccccc1)NC(=O)OC(C)(C)C)C(C)C)C(=O)N[C@@H](Cc1c[nH]cn1)C(N)=O` (some centres not stated) (Boc-F[NMeF][ξLeuψ(P(O)(OH)CH2)ξVal]IH-NH2) returned an IC50 above 30 µM. In turn, `CC[C@H](C)[C@H](NC(=O)C(CP(=O)(O)C(CC(C)C)NC(=O)[C@H](Cc1c[nH]cn1)N(C)C(=O)[C@H](Cc1ccccc1)NC(=O)OC(C)(C)C)C(C)C)C(=O)N[C@@H](Cc1c[nH]cn1)C(N)=O` (some centres not stated) (Boc-F[NMeH][ξLeuψ(P(O)(OH)CH2)ξVal]IH-NH2) yielded an IC50 above 30 µM.

In turn, `CC[C@H](C)[C@H](NC(=O)[C@H](CP(=O)(O)C(CC(C)C)NC(=O)[C@H](Cc1cnc[nH]1)NC(=O)[C@H](Cc1ccccc1)NC(=O)OCc1ccccc1)C(C)C)C(=O)N[C@@H](Cc1cnc[nH]1)C(N)=O` (some centres not stated) (Cbz-FH[X1]IH-NH2) gave an IC50 of 2 µM. As to `CC[C@H](C)[C@H](NC(=O)CCP(=O)(O)C(CC(C)C)NC(=O)[C@H](Cc1cnc[nH]1)NC(=O)[C@H](Cc1ccccc1)NC(=O)OCc1ccccc1)C(=O)N[C@@H](Cc1cnc[nH]1)C(N)=O` (some centres not stated) (Cbz-FH[X2]IH-NH2), the IC50 is above 30 µM. In the case of `CC[C@H](C)[C@H](NC(=O)CP(=O)(O)C(CC(C)C)NC(=O)[C@H](Cc1cnc[nH]1)NC(=O)[C@H](Cc1ccccc1)NC(=O)OCc1ccccc1)C(=O)N[C@@H](Cc1cnc[nH]1)C(N)=O` (some centres not stated) (Cbz-FH[X3]IH-NH2), the IC50 was above 30 µM. Take `CC[C@H](C)[C@H](NC(=O)C(CP(=O)(O)C(CC(C)C)NC(=O)[C@H](Cc1cnc[nH]1)NC(=O)[C@H](Cc1ccccc1)NC(=O)OCc1ccccc1)C(C)C)C(=O)N[C@@H](Cc1ccccc1)C(N)=O` (some centres not stated) (Cbz-FH[ξLeuψ(P(O)(OH)CH2)ξVal]IF-NH2): 5 µM corresponded to half-maximal inhibition (IC50). Turning to `CC[C@H](C)[C@H](NC(=O)C(CP(=O)(O)C(CC(C)C)NC(=O)[C@H](Cc1c[nH]cn1)NC(=O)[C@H](Cc1ccccc1)NC(=O)OCc1ccccc1)C(C)C)C(=O)NC(CCCN=C(N)N)C(=O)OC(C)(C)C` (some centres not stated) (Cbz-FH[ξLeuψ(P(O)(OH)CH2)ξVal]I[ξR]-OtBu), the IC50 was above 30 µM. The value for `CC[C@H](C)[C@H](NC(=O)C(CP(=O)(O)C(CC(C)C)NC(=O)[C@H](Cc1c[nH]cn1)NC(=O)[C@H](Cc1ccccc1)NC(=O)CNC(=O)OCc1ccccc1)C(C)C)C(=O)N[C@@H](Cc1c[nH]cn1)C(N)=O` (some centres not stated) (Cbz-GFH[ξLeuψ(P(O)(OH)CH2)ξVal]IH-NH2) was 0.8 µM.

The values above are taken from ChEMBL document CHEMBL1124603, “Renin inhibitors. Synthesis of transition-state analogue inhibitors containing phosphorus acid derivatives at the scissile bond” (J Med Chem, 1989).
